Source: ChEMBL document CHEMBL4706496, “Discovery of novel aminopiperidinyl amide CXCR4 modulators through virtual screening and rational drug design” (Eur J Med Chem, 2020)
Active and inactive are the calls of the source.

Legend:
[1] = target: C-X-C chemokine receptor type 4 (Homo sapiens) (UniProt P61073); assay: Binding affinity to human CXCR4 in human MDA-MB-231 cells assessed as inhibition of CXCR4-targeted conjugate formation preincubated with compound followed by biotinylated-TN14003 addition and measured after 45 mins by competition based microscopic analysis; format: cell-based
Summary of the method: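 MDA-MB-231 cells in chamber slides preincubated with compound at 1, 10, 100 and 1000 nM. Then fixed in 4% formaldehyde, incubated with 50 nM biotinylated TN14003, and stained with streptavidin–rhodamine. Fluorescence imaged by microscopy and quantified. EC defined as the concentration blocking >50% of probe signal; IC50 obtained by curve fitting.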

MDA-MB-231 = assay: Antiinvasive activity against human MDA-MB-231 cells assessed as inhibition of cell migration at 100 nM incubated for 22 hrs by H and E staining based matrigel invasion assay; format: functional
Summary of the method: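 MDA-MB-231 cells (DMEM, 10% FBS, penicillin/streptomycin) seeded on Matrigel in upper chamber with compound at 100 nM; 200 ng/mL CXCL12 in lower chamber as chemoattractant. Invaded cells at the Matrigel bottom fixed in methanol, H&E stained and counted to give percentage invasion.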

[2] = Stability in athymic nude-Foxn1 mouse serum measured upto 120 mins by HPLC method; format: ADME, cell-free; conditions: 2 h
Summary of the method: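 Blood from female athymic nude mice (7 weeks) taken from orbital venous sinus and spun at 13,000 rpm, 6 min, 4 °C. Supernatant mixed 4:1 with 10 mM aqueous compound solution (stock) and held at 36.6 °C. Samples at 0, 5, 15, 30, 60, 120 min passed through 10 kDa filter. Filtrate run on C18 HPLC, acetonitrile/water (0.1% TEA) 3:7, detection at 310 nm. Half-life from one-phase decay fit.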

Mus musculus [3] = assay: Antiinflammatory activity in carrageenan-induced JAZ 007850 J:NU mouse model assessed as reduction in infiltration of CXCR-4 expressing cells at 10 mg/kg, ip qd measured after 74 hrs by immunohistochemistry assay; format: functional, organism-based
Summary of the method: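 Carrageenan paw edema tissue (male nude mice, 10 mg/kg i.p. daily, harvested 74 h) formalin-fixed, paraffin-embedded, deparaffinized. Antigen retrieval by microwaving in 10 mM sodium citrate pH 6.0. Blocked with hydrogen peroxide, avidin/biotin and horse serum. Anti-CXCR4 antibody at 1:500 overnight at 4 °C, then biotinylated secondary and avidin-biotin complex. Developed with diaminobenzidine, hematoxylin counterstain; H&E sections also examined.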

Mus musculus [4] = assay: Antiinflammatory activity in JAZ 007850 J:NU mouse assessed as decrease in carrageenan-induced paw edema treated at 10 mg/kg, ip qd starting 30 min after carrageenan challenge measured after 74 hrs

Sequence of C-X-C chemokine receptor type 4 (Homo sapiens) (P61073 whole entry): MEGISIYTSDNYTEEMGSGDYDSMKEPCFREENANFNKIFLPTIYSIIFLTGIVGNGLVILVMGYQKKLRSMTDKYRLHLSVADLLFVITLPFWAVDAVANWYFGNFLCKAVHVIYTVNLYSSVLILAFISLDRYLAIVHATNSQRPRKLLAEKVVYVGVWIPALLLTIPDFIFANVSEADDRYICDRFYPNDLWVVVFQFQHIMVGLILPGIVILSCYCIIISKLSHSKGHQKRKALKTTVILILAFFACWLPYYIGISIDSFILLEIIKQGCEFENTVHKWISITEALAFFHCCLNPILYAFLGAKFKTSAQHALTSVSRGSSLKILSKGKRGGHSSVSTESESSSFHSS

SMILES	EC [1] [nM]	t1/2 [2] [h]	inhibition at 0.1 µM (MDA-MB-231) [%]	inhibition (MDA-MB-231)	inhibition (Mus musculus [3])	inhibition (Mus musculus [4])
O=C(Nc1ccc2c(c1)OCO2)C1CCN(C(=O)NC2CCN(Cc3ccccc3)CC2)CC1	10		9.3			
NC(=O)C1CCN(Cc2ccc(NC(=O)CCc3c[nH]c4ccccc34)cc2)CC1	1000			inactive		
C[C@H](C(=O)N[C@@H]1CCN(Cc2ccccc2)C1)N1CCC(C(=O)Nc2cc(O)ccc2Cl)CC1	> 1000			inactive		
O=C(CN1CCC(n2nnc(-c3cccs3)n2)CC1)Nc1ccc(Cn2cncn2)cc1	100		40.9			
O=C(NCCc1c[nH]c2ccccc12)C1CCN(C(=O)Cc2nnc(O)c3ccccc23)CC1	1000			inactive		

The next lines start with results.

EC [1] [nM]	t1/2 [2] [h]	SMILES	inhibition at 0.1 µM (MDA-MB-231) [%]	inhibition (MDA-MB-231)	inhibition (Mus musculus [3])	inhibition (Mus musculus [4])
100		N[C@@H](C(=O)NC1CCN(C(=O)CCn2ccc3ccncc32)CC1)c1ccccc1	68.6			
100		C[C@@H](NC(=O)[C@@H](N)c1ccccc1)C(=O)N1CCN(C(=O)CCn2ccc3ccncc32)CC1	15.7			
1	1.28	N=C(N)NCCC[C@H](N)C(=O)NC1CCN(C(=O)CCn2ccc3ccncc32)CC1	78.5		Active	Active
